In ChEMBL document CHEMBL1124368 (J Med Chem, 1989):

What was measured:
Mus musculus [1] = assay: Tumor volume in 20 days after tumor implantation at a dose of 25 mg/kg/day of compound; format: functional
Method in brief: (§1)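 10⁶ M5076 reticulum cell sarcoma cells were injected im into the left leg of female BDF₁ mice, five per group, on day 0. Compound in 10–20% DMSO/arachis oil was dosed ip daily on days 1–17. Tumor volumes (mm³) were recorded on days 12, 16, 20 and 24 after implantation, with NM marking a tumor that could not be measured.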

Mus musculus [2] = assay: Tumor volume in 24 days after tumor implantation at a dose of 6.25 mg/kg/day; format: functional; method in brief: as §1
Mus musculus [3] = assay: Ratio of tumor volume of test(T) animals compared to control(C) animals x 100 T/C(%)] at a dose of 25 mg/kg/day; format: functional
Method in brief: (§2)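 M5076 reticulum cell sarcoma: 10⁶ cells implanted im into the left leg of female BDF₁ mice (groups of five) on day 0. Treatment was ip, daily on days 1–17, in 10–20% DMSO in arachis oil. T/C% is treated tumor volume over control tumor volume × 100.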

Mus musculus [4] = assay: Mean of weight gain from day 0 to day 24 at a dose of 12.5 mg/kg/day of compound; format: functional; design: unit not given here
Method in brief: (§3)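 M5076 reticulum cell sarcoma: 10⁶ cells implanted im into the left leg of female BDF₁ mice (groups of five) on day 0. Drug in 10–20% DMSO in arachis oil was given ip daily on days 1–17. Weight change is the mean weight gain from day 0 to day 24.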

Mus musculus [5] = assay: Tumor volume in 16 days after tumor implantation at a dose of 3.125 mg/kg/day of compound; format: functional; method in brief: as §1
Mus musculus [6] = assay: Tumor volume in 20 days after tumor implantation at a dose of 6.25 mg/kg/day of compound; format: functional; method in brief: as §1
Mus musculus [7] = assay: Tumor volume in 16 days after tumor implantation at a dose of 6.25 mg/kg/day of compound; format: functional; method in brief: as §1
Mus musculus [8] = assay: Mean of weight gain from day 0 to day 24 at a dose of 6.25 mg/kg/day; format: functional; design: unit not given here; method in brief: as §3
Mus musculus [9] = assay: Tumor volume in 24 days after tumor implantation at a dose of 25 mg/kg/day of compound; format: functional; method in brief: as §1
Mus musculus [10] = assay: Tumor volume in 24 days after tumor implantation at a dose of 12.5 mg/kg/day; format: functional; method in brief: as §1
Mus musculus [11] = assay: Ratio of tumor volume of test(T) animals compared to control(C) animals x 100 T/C(%)] at a dose of 12.50 mg/kg/day; format: functional; method in brief: as §2
Mus musculus [12] = assay: Tumor volume in 16 days after tumor implantation at a dose of 12.5 mg/kg/day of compound; format: functional; method in brief: as §1
Mus musculus [13] = assay: Tumor volume in 20 days after tumor implantation at a dose of 12.5 mg/kg/day of compound; format: functional; method in brief: as §1
Mus musculus [14] = assay: (§4) Mean of weight gain from day 0 to day 24 at a dose of 3.125 mg/kg/day of compound; format: functional; design: unit not given here; method in brief: as §3
Mus musculus [15] = assay: Tumor volume in 16 days after tumor implantation at a dose of 25 mg/kg/day of compound; format: functional; method in brief: as §1
Mus musculus [16] = assay: Mean of weight gain from day 0 to day 24 at a dose of 25 mg/kg/day of compound; format: functional; design: unit not given here; method in brief: as §3
Mus musculus [17] = assay: Tumor volume in 20 days after tumor implantation at a dose of 3.125 mg/kg/day; format: functional; method in brief: as §1
Mus musculus [18] = assay: Ratio of tumor volume of test(T) animals compared to control(C) animals x 100 T/C(%)] at a dose of 3.125 mg/kg/day; format: functional; method in brief: as §2
Mus musculus [19] = assay: Ratio of tumor volume of test(T) animals compared to control(C) animals x 100 T/C(%)] at a dose of 6.25 mg/kg/day; format: functional; method in brief: as §2
Mus musculus [20] = assay: Tumor volume in 24 days after tumor implantation at a dose of 3.125 mg/kg/day; format: functional; method in brief: as §1
Mus musculus [21] = assay: Mean of weight gain from day 0 to day 24 at a dose of 50 mg/kg/day of compound; format: functional; method in brief: as §3
Mus musculus [22] = assay: Tumor volume in 12 days after tumor implantation at a dose of 3.125 mg/kg/day of compound; format: functional; method in brief: as §1
Mus musculus [23] = assay: Ratio of tumor volume of test (T) animals compared to control (C) animals x 100 T/C(%)] at a dose of 50 mg/kg/day of compound; format: functional; method in brief: as §2
Mus musculus [24] = assay: Tumor volume in 24 days after tumor implantation at a dose of 3.125 mg/kg/day of compound; format: functional; method in brief: as §1
Mus musculus [25] = assay: Tumor volume in 20 days after tumor implantation at a dose of 3.125 mg/kg/day of compound; format: functional; method in brief: as §1
Mus musculus [26] = assay: Tumor volume in 12 days after tumor implantation at a dose of 6.25 mg/kg/day of compound; format: functional; method in brief: as §1
Mus musculus [27] = assay: Ratio of tumor volume of test(T) animals compared to control(C) animals x 100T/C(%)] at a dose of 3.125 mg/kg/day of compound; format: organism-based; conditions: in vivo; method in brief: as §2
Mus musculus [28] = assay: as §4; format: functional; method in brief: as §3
Mus musculus [29] = assay: Mean of weight gain from day 0 to day 24 in the mice at a dose of 50 mg/kg/day of compound; format: functional; method in brief: as §3
Mus musculus [30] = assay: Tumor volume in 24 days after tumor implantation at a dose of 50 mg/kg/day of compound; format: functional; method in brief: as §1
Mus musculus [31] = assay: Tumor volume in 12 days after tumor implantation at a dose of 12.5 mg/kg/day of compound; format: functional; method in brief: as §1

Row | Compound | Tumor volume (Mus musculus [2]) [mm**3] | Antitumor activity (Mus musculus [3]) [%] | Weight change (Mus musculus [4]) | Tumor volume (Mus musculus [5]) [mm**3] | Tumor volume (Mus musculus [6]) [mm**3] | Tumor volume (Mus musculus [7]) [mm**3] | Weight change (Mus musculus [8]) | Tumor volume (Mus musculus [9]) [mm**3] | Tumor volume (Mus musculus [10]) [mm**3] | Antitumor activity (Mus musculus [11]) [%] | Tumor volume (Mus musculus [12]) [mm**3] | Tumor volume (Mus musculus [13]) [mm**3] | Weight change (Mus musculus [14]) | Weight change (Mus musculus [16]) | Tumor volume (Mus musculus [17]) [mm**3] | Antitumor activity (Mus musculus [18]) [%] | Antitumor activity (Mus musculus [19]) [%] | Tumor volume (Mus musculus [20]) [mm**3] | Tumor volume (Mus musculus [22]) [mm**3] | Antitumor activity (Mus musculus [23]) [%] | other results
1 | CCc1nc(N)nc(N)c1-c1ccc(NCc2ccc(C)cc2)c([N+](=O)[O-])c1 | 1099 | 20 | 2.4 | 596 | 704 | 270 | 2.1 | 514 | 641 | 24 | 198 | 385 | 3 | 2.4 | 1581 | 76 | 44 | 1881 |  |  | Tumor volume (Mus musculus [1]): 426 mm**3; Tumor volume (Mus musculus [15]): 180 mm**3
2 | CCc1nc(N)nc(N)c1-c1ccc(NCc2ccc(Cl)c(Cl)c2)c([N+](=O)[O-])c1 | 851 | <8 | 3 | 498 | 385 | 256 | 3.5 |  | 395 | 16 |  | 216 | 3.6 | 2.7 | 858 | 48 | 36 | 1173 | 216 | <8 | Weight change (Mus musculus [21]): 2.9
3 | CN(Cc1cnc2nc(N)nc(N)c2n1)c1ccc(C(=O)N[C@@H](CCC(=O)O)C(=O)O)cc1 [METHOTREXATE] |  |  |  | 987 |  | 389 |  |  |  |  |  |  |  |  |  |  |  |  | 411 |  | Tumor volume (Mus musculus [24]): 2270 mm**3; Tumor volume (Mus musculus [25]): 1914 mm**3; Tumor volume (Mus musculus [26]): 347 mm**3; T/C (Mus musculus [27]): 92%; Weight change (Mus musculus [28]): 3.9
4 | CCCCNc1ccc(-c2c(N)nc(N)nc2CC)cc1[N+](=O)[O-] | 1920 | 22 | 3.6 | 622 | 913 | 438 | 5.4 | 638 | 1061 | 41 | 283 | 496 | 8.2 | 3.7 | 1176 | 78 | 70 | 2143 | 271 | 15 | Weight change (Mus musculus [29]): 2.7; Tumor volume (Mus musculus [30]): 368 mm**3; Tumor volume (Mus musculus [26]): 212 mm**3; Tumor volume (Mus musculus [31]): 180 mm**3
